Screens (PubChem BioAssay)
An excerpt weighted towards active compounds, which were near 1.3% of everything screened.
Wee1 degr inh – blocks degradation of human Wee1 kinase; P30291; HeLa Luc-Wee1K328M stability, luciferase luminescence; 100% = proteasome inhibitor MG132 effect; reporter increase, % at 5 µM; actives 1.2% (n = 220,000);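 active = activation above the mean of all tested compounds plus 3 SD, set per screening run, cut at about 8.8% in these data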;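 also: cells exposed to compound for 20 h before luminescence read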
Hsp70 activator – Hsp70 transcriptional activation, primary screen. HeLa Hsp70 promoter luciferase reporter, luminescence; scaled: vehicle 0, proteasome-inhibitor control 100%. activation, % at 10 µM. actives 0.04% (n = 200,000). AID 1203;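 active = activation above the mean across all tested compounds plus 3 SD, cutoff set per campaign, cut at about 5.5% in these data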
Pf gametocyte – inhibitors of late stage P. falciparum gametocyte viability; P. falciparum stage V gametocytes, ATP luminescence, 24 h; inhibition, % at 10.9 µM; actives 0.065% (n = 150,000); AID 743093;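 active = inhibition above the mean plus 3 SD of compounds within the control limits, set per campaign, cut at about 38% in these data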
Mdm2 ligase inh – inhibitors of human Mdm2 E3 ubiquitin ligase; Q00987; cell-based MDM2 ubiquitination luciferase reporter, 2 h; 0 = plate control, 100 = twice control, blank-subtracted; signal enhancement, % at 5 µM; actives 0.11% (n = 210,000); AID 1230;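 active = signal enhancement of 30% or more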;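 also: luminescence tracks abundance of the self-degrading MDM2-luciferase fusion protein; higher signal means inhibition of MDM2 E3 ligase activity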
Target sequence (Q00987 whole entry, looked up, the tested form may be a part): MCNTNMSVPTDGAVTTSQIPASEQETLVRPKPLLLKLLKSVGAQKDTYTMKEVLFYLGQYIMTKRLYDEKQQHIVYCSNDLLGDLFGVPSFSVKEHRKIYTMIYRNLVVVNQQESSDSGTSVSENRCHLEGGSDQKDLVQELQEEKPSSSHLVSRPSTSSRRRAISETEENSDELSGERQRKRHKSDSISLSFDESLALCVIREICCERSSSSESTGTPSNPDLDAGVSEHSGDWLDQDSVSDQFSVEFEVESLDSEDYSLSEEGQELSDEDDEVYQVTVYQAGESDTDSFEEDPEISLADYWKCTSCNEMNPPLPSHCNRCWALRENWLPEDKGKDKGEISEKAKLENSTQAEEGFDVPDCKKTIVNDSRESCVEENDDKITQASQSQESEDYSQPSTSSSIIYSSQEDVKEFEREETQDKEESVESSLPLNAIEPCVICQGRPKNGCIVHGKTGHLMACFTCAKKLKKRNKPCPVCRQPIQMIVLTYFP
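Test system: mammalian cells stably expressing self-ubiquitinating, self-degrading MDM2 E3–luciferase fusion; Amount: 2000 cells in each well; Medium: DMEM; Schedule: 4 h settle plus 2 h compound, 37 °C; Technique: SteadyLite luciferase luminescence after 15 min room-temperature reagent incubation; Benchmarks: plate control and blank wells.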
Numbers stand for hits; . = inactive; / = no result given.

SMILES | Wee1 degr inh | Hsp70 activator | Pf gametocyte | Mdm2 ligase inh
Cc1ccsc1C1Nc2ccc3ncccc3c2C2=C1C(=O)CCC2 (centres undefined) | . | . | . | 34.0
Cc1ccc2nc(Cl)c3nnnn3c2c1 | . | . | / | .
O=C(NCCc1ccccc1)c1ccc(Cl)c([N+](=O)[O-])c1 | 9.4 | . | / | .
O=C(O)C1CCCC2CN3CCc4c([nH]c5ccccc45)C3C(O)C21 (centres undefined) | / | / | . | /
CCOC(=O)c1ccc(NC(=O)Cn2ncc(Cl)c(Cl)c2=O)cc1 | . | 5.8 | . | .
Cc1ccc(C)c(NC(=O)C(Sc2nnc(-c3cccs3)o2)c2ccccc2)c1 (centres undefined) | . | . | . | 50
O=C(c1cc(N2C(=O)C3C4CCC(C4)C3C2=O)ccc1Cl)N1CCN(c2ccccc2F)CC1 (centres undefined) | . | . | . | .
CCOC(=O)c1oc2cc(OC(C)=O)ccc2c(=O)c1-c1ccc(OC)c(OC)c1 | 9.3 | / | . | .
CNc1nc(-c2ccc3c(c2)CCN3C(=O)c2ccccc2F)c(C)s1 | . | . | . | .
Cc1ccc2c(CSc3nncn3C)cc(=O)oc2c1C | . | . | / | .
Cc1ccc(NC(=O)C2CCN(S(=O)(=O)c3c(C)n[nH]c3C)CC2)nc1 | 10 | . | . | .
Cc1ccccc1NN=Nc1nc2c([nH]1)c(=O)n(C)c(=O)n2C | 12 | . | . | .
O=C(NCCc1ccccc1)c1ccncc1 | 11 | . | / | .
O=[N+]([O-])c1cccc(P(=O)(O)c2cccc([N+](=O)[O-])c2)c1 | 24.8 | / | . | .
Cc1cc(CN(C)Cc2c(C(=O)N3CCCCCCC3)nc3ccc(Cl)cn23)n[nH]1 | 9.3 | . | / | .
O=[N+]([O-])c1ccc2c(c1)C(O)n1nc(-c3ccc(Cl)cc3Cl)nc1S2 (centres undefined) | 13 | . | / | .
Cc1sc(NC(=O)/C=C/c2ccc(C(C)C)cc2)c(C#N)c1C | . | . | . | .
CCN1CCN(C(=O)/C=C/c2ccccc2[N+](=O)[O-])CC1 | . | . | . | .
c1ccc2c(c1)CCc1ccccc1C2=C1CCNCC1 | / | / | . | /
O=C(/C=C/c1cccc(O)c1)c1ccc(N2CCOCC2)cc1 | . | / | . | .
Cc1ccc2nc(N3CCN(c4cccc(C)c4C)CC3)c3nnnn3c2c1 | 10.4 | . | . | .
CCN(C)Cc1c(C(=O)N2CCc3ccccc3C2)nc2ccc(Cl)cn12 | . | . | . | .
N=C1C(c2ccccc2)=C(O)CN1c1cccc(S(=O)(=O)NCc2ccco2)c1 | 9.2 | / | . | .
Cc1ccc(-n2c(C)cc(C(=O)CN3CCCCC3)c2C)cc1 | . | . | / | .
O=C1CSC(c2ccccc2)N1CC12CC3CC(CC(O)(C3)C1)C2 (centres undefined) | 12.6 | . | / | .
SMILES | Wee1 degr inh | Hsp70 activator | Pf gametocyte | Mdm2 ligase inh
CCNc1nc2ccccc2[nH]1 | 9.8 | . | / | /
COc1ccc(NC(=O)c2ccc(Cn3cc(Cl)cn3)cc2)cc1 | . | . | . | .
CC(C)[C@@H](N)C(=O)N/N=C/c1ccc2ncccc2c1 | 18 | / | . | .
Cc1cccc(NC(=O)CSc2nnc(-c3n[nH]c4ccccc34)o2)c1 | . | . | . | .
O=C(CSc1ccc(F)cc1)Nc1ccc(C2SCCS2)cc1 | 9.5 | / | . | .
CNC(=O)CS(=O)CC(=O)Nc1cc(OCCOC)c(Cl)cc1Cl (centres undefined) | 8.9 | . | . | .
COc1ccc(Oc2nccc(-c3ccc(F)cc3)c2C#N)cc1 | 11.9 | . | . | .
Cc1ccc(C(=O)Nc2nc(C)c(C(=O)Nc3ccc4c(c3)CCC4)s2)cc1 | 9.8 | . | . | .
COC(=O)c1ccc(NC(=O)CN2CCC(NC(=O)c3ccco3)CC2)cc1 | 11 | . | . | .
COc1cc(/C=N/Nc2ccccc2[N+](=O)[O-])cc(OC)c1O | . | . | / | .
COP(=O)(OC)C(NC(=O)Nc1ccccc1)c1ccccc1 (centres undefined) | . | / | . | .
CCN(CC)CCCNc1nc2ccccc2[nH]1 | . | . | / | .
COC(=O)CN(c1cc(C(F)(F)F)ccc1Cl)S(C)(=O)=O | . | . | / | .
COc1cccc(CN2CCN(Cc3nc4c(s3)CCCC4)CC2CCO)c1 (centres undefined) | 10 | . | . | .
CCOC(=O)C1(Cc2cccc(OC)c2)CCCN(CCO)C1 (centres undefined) | / | / | . | /
COc1ccc(OC)c(NC(=O)COC(=O)CCCN2C(=O)c3ccccc3C2=O)c1 | . | . | . | .
CCOC(=O)c1sc(N)c(C(=O)Nc2ccccc2)c1C | . | . | . | .
CCC(=O)Nc1ccc(C(=O)Cn2ncc(Cl)c(Cl)c2=O)cc1 | . | / | . | .
CC1(C)CC(=O)C2=C(C1)Nc1ccccc1NC2c1ccc(F)cc1 (centres undefined) | / | / | . | /
C/C(=N\NC(=O)CCC(=O)Nc1ccccc1)c1cccs1 | . | . | . | .
COc1ccc(CNC(=O)c2csc(Cc3ccc(Cl)cc3)n2)cc1 | 9.5 | . | . | .
CC(=O)Nc1ccc(S(=O)(=O)N2CCCC(C(=O)O)C2)cc1 (centres undefined) | . | . | / | .
CC(C)N1CCc2c(sc(NC(=O)CCc3ccccc3)c2C(N)=O)C1 | . | . | . | .
Cc1cccc(Oc2coc3cc(OC(=O)c4cccs4)ccc3c2=O)c1 | 11 | . | . | .
CC1=CC(C)(C)N(C(=O)CNC2CCCC2)c2cc(C)ccc21 | . | . | . | .
SMILES | Wee1 degr inh | Hsp70 activator | Pf gametocyte | Mdm2 ligase inh
CN1CCN(CC(=O)NN(Cc2ccccc2)c2ccccc2)CC1 | . | / | . | .
CC(=O)Nc1ccc(N2C(C(C)=O)=NN(c3ccc(Cl)cc3)C2c2sccc2C)cc1 (centres undefined) | . | . | . | /
Cc1ccc(C(=O)OCn2ncc(Cl)c(Cl)c2=O)cc1 | . | 88 | . | .
CCN(CC)S(=O)(=O)c1cccc(NC(=O)CNC2CCCCCC2)c1 | . | / | . | .
Cc1ccc(CSc2nnc(CNc3ccc(F)cc3)o2)cc1 | 9.6 | . | . | .
CC(C)NC(=S)N/N=C/c1c[nH]c2ccccc12 | 15.2 | . | / | .
Cc1[nH]c(=S)[nH]c(=O)c1CCC1OCCO1 | . | / | / | .
O=C(c1ccccc1)N1CCN(CC(O)Cn2ccc3ccccc32)CC1 (centres undefined) | . | / | . | .
CCc1cccc(C)c1NC(=S)NCC(c1cccnc1)N1CCOCC1 (centres undefined) | . | . | / | .
Cc1ccc(C2C(C#N)=C(N)SC(N)=C2C#N)o1 | . | . | / | .
CCOc1cc(/C=C(/NC(C)=O)C(=O)O)cc(Cl)c1OCc1cccc(Br)c1 | . | / | . | .
COc1ccc2[nH]c(=O)c(CN(C(=O)C3CCCO3)c3ccc(C)c(C)c3)cc2c1 (centres undefined) | 9.4 | / | . | .
COc1ccc(-n2ccnc2SCC(=O)NCc2ccc(F)cc2)c(OC)c1 | . | . | . | .
Cc1ccc(C(=O)N/N=C\c2ccccn2)cn1 | 11 | / | . | .
CC(C)c1ccc(/C=N/NC(=O)c2ccccc2Cl)cc1 | 8.9 | . | . | .
CC(C)Oc1cccc(C(=O)Nc2ccc(Br)cc2F)c1 | 9.1 | . | . | .
CCC(=O)Nc1nnc(-c2ccc(Cl)s2)o1 | 9.3 | . | . | .
